Where “and” joins values, the source holds several entries; their conditions need not be identical. Identical values can stand only once. Entries after “also recorded” stand apart in the source; their conditions may differ.
Assays:
male CD-1 mice = experiment: Acute toxicity; assay type: in vivo; conditions: male CD-1 mice
Acute toxicity [1] = assay type: in vivo, mice; conditions: male, CD-1, mouse, in vivo, po
male Nude mice = experiment: Acute toxicity; assay type: in vivo; conditions: male nude mice
Acute toxicity [2] = assay type: in vivo, mice; conditions: male, Nude, mouse, in vivo, ip
[3] = Oral pharmacokinetics and bioavailability in rats; assay type: in vivo; conditions: for bioavailability: both; for AUC(0-t): AUClast; for Vd/F: Vz/F; for AUC(0-inf): AUCinf; for half-life: T1/2, male rats
Outline: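 Sprague Dawley rats (8–12 wk, 3/sex/group, catheterised jugular vein) got one oral gavage dose of 10 or 50 mg/kg. Dose was a solution in cremophor:ethanol:saline (1:1:8), pH 4.0, at 10 ml/kg. EDTA plasma was collected at 5, 15, 30 min, 1, 2, 4, 6 and 24 h, precipitated with acetonitrile, and quantified by LC-MS/MS against abiraterone internal standard. Noncompartmental parameters; bioavailability from oral AUClast versus IV.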

[4] = female rats, 10 mg/kg PO, GeoMean
[5] = female rats, 10 mg/kg PO, individual rat, listed as VNPP433-3β, 10 mg/kg
[6] = female rats, 50 mg/kg PO, individual rat, listed as VNPP433-3β, 50 mg/kg
[7] = female, Sprague Dawley, rat, plasma, po, 10 mg/kg, female rats, 10 mg/kg PO, GeoMean
[8] = female, Sprague Dawley, rat, plasma, po, 10 mg/kg, female rats, 10 mg/kg PO, individual rat
[9] = male rats, 10 mg/kg PO, GeoMean
[10] = male rats, 10 mg/kg PO, individual rat, listed as VNPP433-3β, 10 mg/kg
[11] = male rats, 50 mg/kg PO, GeoMean
[12] = male rats, 50 mg/kg PO, individual rat, listed as VNPP433-3β, 50 mg/kg
[13] = male, Sprague Dawley, rat, plasma, po, 10 mg/kg, male rats, 10 mg/kg PO, GeoMean
[14] = male, Sprague Dawley, rat, plasma, po, 10 mg/kg, male rats, 10 mg/kg PO, individual rat

SMILES: C[C@]12CC[C@H](n3ccnc3)CC1=CC[C@@H]1[C@@H]2CC[C@]2(C)C(n3cnc4ccccc43)=CC[C@@H]12 [Compound 2, 3β-(1H-imidazole-1-yl)-17-(1H-benzimidazole-1-yl)-androsta-5,16-diene]
- Tolerability and mortality (male CD-1 mice; 100 mg/kg PO, observed 72 hrs): well tolerated, and no mortality was observed
- Mortality (male CD-1 mice; 1000 mg/kg PO, 3 mice, 1000 mg/kg): two mice died on days 2 and the third mice died on day 3; also recorded: Two mice were in a moribund stage and found dead 36 hrs. post dose, the third mice died 72 hrs. post dose
- Clinical signs (male CD-1 mice; 1000 mg/kg PO, after 24 hrs): piloerection, apathy (inactive) and hypothermia
- Gross necropsy, organ toxicity (male CD-1 mice; all three dose groups (100, 300, 1000 mg/kg PO), postmortem): no evident organ toxicity
- Signs of toxicity at necropsy (male CD-1 mice; low (100 mg/kg) and medium (300 mg/kg) dose PO, after 72 hrs): no signs of toxicity were observed
- NOAEL at 72 h (Acute toxicity [1]): > 300 mg/kg
- Mortality (male Nude mice; 100 mg/kg single intraperitoneal dose, 3 mice, 100 mg/kg): one mouse died in the 100 mg/kg group
- Signs of toxicity (male Nude mice; 25 and 50 mg/kg single intraperitoneal dose, two weeks): did not exhibit any signs of toxicity
- MTD at 2 weeks (Acute toxicity [2]): 50 mg/kg
- bioavailability ([3]; Sprague Dawley, rat, plasma, oral): 32 to 47%
- bioavailability ([3]; Sprague Dawley, rat, plasma, po, 10 mg/kg): 32 to 34%
- AUC% Extrap [3, 4]: 81.9%
- Cmax/D [3, 4]: 59.4 ng/mL/mg/kg
- AUC% Extrap [3, 5]: 76.9% and 88.6% and 80.8%
- AUClast [3, 5]: 484 µg·min/mL and 785 µg·min/mL
- Cmax [3, 5]: 408 ng/mL and 681 ng/mL
- Cmax/D [3, 5]: 75.5 ng/mL/mg/kg and 40.8 ng/mL/mg/kg and 68.1 ng/mL/mg/kg
- Cmax/D ([3]; female rats, 50 mg/kg PO, GeoMean): 90.0 ng/mL/mg/kg
- AUClast [3, 6]: 5560 µg·min/mL and 4300 µg·min/mL
- Cmax [3, 6]: 4820 ng/mL and 4320 ng/mL
- Cmax/D [3, 6]: 87.6 ng/mL/mg/kg and 96.4 ng/mL/mg/kg and 86.4 ng/mL/mg/kg
- AUC(0-t) [3, 7]: 11600 ng·h/mL
- AUC(0-t) [3, 8]: 14900 ng·h/mL
- CL/F ([3]; female, Sprague Dawley, rat, plasma, po, 10 mg/kg, CL/F, female rats, 10 mg/kg PO, GeoMean): 2.46 mL/min/kg
- CL/F ([3]; female, Sprague Dawley, rat, plasma, po, 10 mg/kg, CL/F, female rats, 10 mg/kg PO, individual rat): 2.58 mL/min/kg
- Cmax ([3]; female, Sprague Dawley, rat, plasma, po, 10 mg/kg, Cmax, female rats, 10 mg/kg PO, GeoMean): 594 ng/mL
- Cmax ([3]; female, Sprague Dawley, rat, plasma, po, 10 mg/kg, Cmax, female rats, 10 mg/kg PO, individual rat): 755 ng/mL
- Tmax ([3]; female, Sprague Dawley, rat, plasma, po, 10 mg/kg, Tmax, female rats, 10 mg/kg PO, GeoMean): 6 h
- Tmax ([3]; female, Sprague Dawley, rat, plasma, po, 10 mg/kg, Tmax, female rats, 10 mg/kg PO, individual rat): 6 h
- Vd/F [3, 7]: 16.3 L/kg
- Vd/F [3, 8]: 12.7 L/kg
- AUC(0-t) ([3]; female, Sprague Dawley, rat, plasma, po, 50 mg/kg, female rats, 50 mg/kg PO, GeoMean): 80000 ng·h/mL
- AUC(0-t) ([3]; female, Sprague Dawley, rat, plasma, po, 50 mg/kg, female rats, 50 mg/kg PO, individual rat): 76800 ng·h/mL
- Cmax ([3]; female, Sprague Dawley, rat, plasma, po, 50 mg/kg, Cmax, female rats, 50 mg/kg PO, GeoMean): 4500 ng/mL
- Cmax ([3]; female, Sprague Dawley, rat, plasma, po, 50 mg/kg, Cmax, female rats, 50 mg/kg PO, individual rat): 4380 ng/mL
- Tmax ([3]; female, Sprague Dawley, rat, plasma, po, 50 mg/kg, Tmax, female rats, 50 mg/kg PO, GeoMean): 24 h
- Tmax ([3]; female, Sprague Dawley, rat, plasma, po, 50 mg/kg, Tmax, female rats, 50 mg/kg PO, individual rat): 23.3 h
- AUC% Extrap [3, 9]: 16.5%
- Cmax/D [3, 9]: 61.3 ng/mL/mg/kg
- AUC% Extrap [3, 10]: 24.4% and 9.55% and 19.3%
- AUCinf [3, 10]: 364 µg·min/mL and 715 µg·min/mL
- AUClast [3, 10]: 329 µg·min/mL and 577 µg·min/mL
- CL/F [3, 10]: 27.5 mL/min/kg and 14.0 mL/min/kg
- Cmax [3, 10]: 460 ng/mL and 715 ng/mL
- Cmax/D [3, 10]: 70.2 ng/mL/mg/kg and 46.0 ng/mL/mg/kg and 71.5 ng/mL/mg/kg
- T1/2 [3, 10]: 6.3 h and 9.0 h
- Vz/F [3, 10]: 15.0 L/kg and 10.9 L/kg
- AUC% Extrap [3, 11]: 79.5%
- Cmax/D [3, 11]: 54.5 ng/mL/mg/kg
- Tmax ([3]; male rats, 50 mg/kg PO, individual rat): 6 h
- AUC% Extrap [3, 12]: 94.3% and 66.9%
- AUClast [3, 12]: 4460 µg·min/mL and 3600 µg·min/mL
- Cmax [3, 12]: 3430 ng/mL and 3160 ng/mL
- Cmax/D [3, 12]: 37.4 ng/mL/mg/kg and 68.6 ng/mL/mg/kg and 63.2 ng/mL/mg/kg
- Tmax [3, 12]: 6 h
- Time of peak of PO concentration-time profiles ([3]; male rats, PO): 6 h
- AUC(0-inf) [3, 13]: 9380 ng·h/mL
- AUC(0-inf) [3, 14]: 11400 ng·h/mL
- AUC(0-t) [3, 13]: 7700 ng·h/mL
- AUC(0-t) [3, 14]: 8650 ng·h/mL
- CL/F ([3]; male, Sprague Dawley, rat, plasma, po, 10 mg/kg, CL/F, male rats, 10 mg/kg PO, GeoMean): 17.8 mL/min/kg
- CL/F ([3]; male, Sprague Dawley, rat, plasma, po, 10 mg/kg, CL/F, male rats, 10 mg/kg PO, individual rat): 14.6 mL/min/kg
- Cmax ([3]; male, Sprague Dawley, rat, plasma, po, 10 mg/kg, Cmax, male rats, 10 mg/kg PO, GeoMean): 613 ng/mL
- Cmax ([3]; male, Sprague Dawley, rat, plasma, po, 10 mg/kg, Cmax, male rats, 10 mg/kg PO, individual rat): 702 ng/mL
- half-life ([3]; male, Sprague Dawley, rat, plasma, po, 10 mg/kg, 10 mg/kg PO, GeoMean): 8.22 h
- half-life ([3]; male, Sprague Dawley, rat, plasma, po, 10 mg/kg, 10 mg/kg PO, individual rat): 9.8 h
- Tmax ([3]; male, Sprague Dawley, rat, plasma, po, 10 mg/kg, Tmax, male rats, 10 mg/kg PO, GeoMean): 6 h
- Tmax ([3]; male, Sprague Dawley, rat, plasma, po, 10 mg/kg, Tmax, male rats, 10 mg/kg PO, individual rat): 6 h
- Vd/F [3, 13]: 12.6 L/kg

From article PMC9998351 (Steroids, 2023)
